UBC9 SUMO inh: inhibitors of in vitro SUMOylation cascade, primary screen, biochemical, HTRF, uHTS. SUMO-conjugating enzyme UBC9 (Homo sapiens), P63279. HTRF SUMOylation assay, SAE1/SAE2 + UBC9. inhibition, % at 35 µM. actives 0.36% (n = 290,000); in the data active = inhibition above about 50%, passing the limit was not always enough
TDP2 inh: human TDP2 enzyme inhibitors, primary screen, biochemical, epi absorbance, recombinant enzyme; Tyrosyl-DNA phosphodiesterase 2 (Homo sapiens), O95551; inhibition, % at 12.8 µM; T5PNP hydrolysis, p-nitrophenol absorbance 415 nm; actives 0.34% (n = 370,000); AID 720702, 2013;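 active = inhibition above the mean of all tested compounds plus 3 SD, set per campaign, cut at about 25% in these data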;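 also: 0% = DMSO with enzyme and 100% = buffer with substrate but no TDP2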
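System – recombinant human TDP2 · Amount – 120 nM TDP2 per well · Buffer or medium – Mg2+-containing Tris-HCl buffer, pH 7.5 · Reagent – T5PNP substrate, 5 mM · Dosing – 12.8 µM single point, 1% DMSO · Incubation – 2 h at 37 °C · Measured by – epi absorbance · Read-out basis – percent inhibition · Benchmarks – high control without enzyme, low control DMSO plus TDP2 · Repeats – singlicate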
NSD2 HMT inh: NSD2 histone methyltransferase inhibitors, primary screen, biochemical, AlphaScreen, single concentration, set 2; inhibition, % at 12.5 µM; Histone-lysine N-methyltransferase NSD2 (Homo sapiens), O96028; actives 0.54% (n = 310,000); AID 743445, 2014; NSD2 peptide methylation, 120 min; in the data active = inhibition above about 50%
CTSL1 counter: Fasciola hepatica cathepsin L1 inhibitors, primary screen, counter-screen for PFM18AAP inhibitor project, biochemical, QFRET, fluorogenic peptide substrate; recombinant F. hepatica cathepsin L1, Z-Leu-Arg-MCA fluorescence; inhibition, % at 5.96 µM; actives 0.49% (n = 300,000); AID 1906, 2009;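 active = inhibition above the mean of all tested compounds plus 3 SD, set per screening campaign, cut at about 17% in these data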;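 also: 0% = plate median of test compound wells and 100% = 1 µM Z-Phe-Ala-diazomethylketone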
TDP2 confirm: human TDP2 enzyme inhibitors, retest, confirmation, biochemical, epi absorbance, recombinant enzyme; inhibition, % at 12.8 µM; absorbance read-out; actives 22% (n = 1,100); shares compounds with TDP2 inh; in the data active = inhibition above about 25%;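 also: 0% = vehicle with enzyme and 100% = no enzyme buffer only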
An asterisk follows results filed as active. This is a sample that favours compounds with a hit; in the whole collection about 1.2% have one here.

Results for Cn1c(-c2ccccc2)cnc1NCc1ccccc1 ?
UBC9 SUMO inh: -5.4; TDP2 inh: 29.2*; NSD2 HMT inh: 1.0; CTSL1 counter: 1.0; TDP2 confirm: -4.9

What do the screens show for `CC1=NN(c2nc(N)nc(/C(C#N)=C/c3ccc([N+](=O)[O-])o3)n2)C(C)(C)C1`?
TDP2 inh: 0.9

What do the screens show for `Cc1ccc(S(=O)(=O)CCC(=O)NCc2ccccc2Cl)cc1`?
UBC9 SUMO inh: -3.8; TDP2 inh: -5.1; NSD2 HMT inh: 0.3; CTSL1 counter: -2.4

What do the screens show for `Cn1c(SCC(=O)Nc2ccc3[nH]c(=O)[nH]c3c2)nnc1-c1ccc(F)cc1`?
UBC9 SUMO inh: 15.5; TDP2 inh: 28.6*; NSD2 HMT inh: -1.5; CTSL1 counter: -1.8; TDP2 confirm: 1.1

Results for COc1ccc(Cn2c(N)c(C#N)c3nc4ccccc4nc32)cc1 ?
UBC9 SUMO inh: 32.7; TDP2 inh: 36.6*; NSD2 HMT inh: 1.8; CTSL1 counter: 0.0; TDP2 confirm: -1.0

How did C/C(=N\NC(=O)Cc1cccn1C)c1ccco1 do in these assays?
UBC9 SUMO inh: 15.6; TDP2 inh: -5.6; NSD2 HMT inh: 1.9; CTSL1 counter: 3.4

What do the screens show for `CC(=O)C1=CCC(c2ccc(C)o2)N(S(=O)(=O)c2ccc(C)cc2)C1` (configuration not stated)?
TDP2 inh: -1.5

How did CC(C)(C)OC(=O)C[C@H]1C/C=C\C[C@@H](CC(=O)NCCO)C(=O)N[C@H](C(C)(C)C)COC1=O do in these assays?
TDP2 inh: -1.4

How did O=C(O)c1ccc(Cl)c(S(=O)(=O)Nc2ccccc2C(=O)Nc2ccc(Cl)cc2)c1 do in these assays?
UBC9 SUMO inh: 7.9; TDP2 inh: 22.0; CTSL1 counter: -0.1

How did Cc1ccc(C)c(N2N=C(C(=O)OCC(=O)N(C)c3ccccc3)CCC2=O)c1 do in these assays?
TDP2 inh: -16.9; NSD2 HMT inh: 0.0

What do the screens show for `CC(=O)N(/N=C1\Sc2ccccc2C1=O)c1cccc(C)c1`?
UBC9 SUMO inh: 9.8; TDP2 inh: 68.9*; NSD2 HMT inh: 39.7; CTSL1 counter: 87.9*; TDP2 confirm: 52.9*

What do the screens show for `COc1ccc2nc(/N=C/c3c(C)[nH]n(-c4ccc(C)cc4)c3=O)sc2c1`?
UBC9 SUMO inh: 4.5; TDP2 inh: 30.7*; NSD2 HMT inh: 8.1; CTSL1 counter: 1.6; TDP2 confirm: 13.6

How did NC(=S)Nc1cccc2cnccc12 do in these assays?
UBC9 SUMO inh: 9.7; TDP2 inh: -7.0; NSD2 HMT inh: -1.4; CTSL1 counter: -5.1

Results for Cc1ccc(NC(=O)c2cc(-c3ccc(C)c(C)c3O)n[nH]2)cc1C ?
UBC9 SUMO inh: 34.7; TDP2 inh: 7.6; NSD2 HMT inh: 2.6; CTSL1 counter: 0.4

Results for CCSc1nc(-c2ccco2)ccc1C#N ?
UBC9 SUMO inh: 29.2; TDP2 inh: -14.3; NSD2 HMT inh: 0.0; CTSL1 counter: 2.0

Results for Cc1ccc(S(=O)(=O)Nc2ccc(O)c3ccccc23)c(C)c1 ?
UBC9 SUMO inh: 18.4; TDP2 inh: 29.0*; NSD2 HMT inh: 3.4; TDP2 confirm: 10.0

Results for COc1ccc(/C=N/Nc2nnc(C)n2N)cc1OC(C)=O ?
UBC9 SUMO inh: 6.0; TDP2 inh: 42.4*; NSD2 HMT inh: -2.7; CTSL1 counter: -0.1; TDP2 confirm: 9.2

How did COc1ccccc1Cc1c(-c2ccc(OC)c(OC)c2)nc2cc(C)c(Br)c(C)n12 do in these assays?
TDP2 inh: 32.6*; TDP2 confirm: 1.6

Results for Cc1ccc(NC2=C(N3CCCCC3)C(=O)c3ccccc3C2=O)cc1 ?
UBC9 SUMO inh: 21.1; TDP2 inh: 55.8*; NSD2 HMT inh: 50.7*; CTSL1 counter: 34.3*; TDP2 confirm: 61.0*

How did COc1cc(OC)c(NC(=O)CCNS(=O)(=O)c2ccc3c(c2)CC(C)N3C(C)=O)cc1Cl (configuration not stated) do in these assays?
UBC9 SUMO inh: 14.7; TDP2 inh: 31.3*; NSD2 HMT inh: 0.2; CTSL1 counter: 3.5; TDP2 confirm: 4.0

Results for Cc1ccccc1CN1C(=O)c2ccccc2C1c1nnnn1Cc1ccccc1 (configuration not stated) ?
TDP2 inh: -5.5

What do the screens show for `CC1CCN(CCC(=O)Nc2ccc(Br)cc2)CC1`?
TDP2 inh: -1.1; NSD2 HMT inh: 3.7; CTSL1 counter: -1.9

What do the screens show for `CC(C)(C)c1ccc(S(=O)(=O)NC(=O)C2(C)CCN2C(=O)Cc2ccccc2Cl)cc1` (configuration not stated)?
TDP2 inh: 1.5; NSD2 HMT inh: -2.0

How did CCCS(=O)(=O)NC(=O)C1(C)CCN(C(=O)c2cc(C)nn2C(C)(C)C)C1 (configuration not stated) do in these assays?
TDP2 inh: -9.1; NSD2 HMT inh: 5.5

What do the screens show for `CCOP(=O)(OCC)C(NC(=O)Nc1ccc(Cl)cc1)C(N)=O` (configuration not stated)?
UBC9 SUMO inh: 5.3; TDP2 inh: 45.1*; NSD2 HMT inh: -3.1; CTSL1 counter: 3.1; TDP2 confirm: -4.7

How did COc1cccc(NC(=O)COC(=O)c2n[nH]c3ccccc23)c1 do in these assays?
NSD2 HMT inh: 0.5

How did O=C(Cn1nnc(-c2ccccc2F)n1)Nc1ccc(Cl)c(Cl)c1 do in these assays?
TDP2 inh: -2.1; NSD2 HMT inh: -1.8

How did COC(=O)c1cccc(CN2C(=O)C(C)Sc3cc(Cl)ccc32)c1 (configuration not stated) do in these assays?
TDP2 inh: -8.5; NSD2 HMT inh: 0.5

Results for Cc1nnc(N/N=C/c2ccc([N+](=O)[O-])cc2)n1N ?
UBC9 SUMO inh: 9.3; TDP2 inh: 55.1*; NSD2 HMT inh: -1.6; CTSL1 counter: -2.1; TDP2 confirm: 0.1

How did CC(NC(=O)Nc1ccc(O)cc1)(C(F)(F)F)C(F)(F)F do in these assays?
UBC9 SUMO inh: 77.3; TDP2 inh: 27.8*; NSD2 HMT inh: -3.5; CTSL1 counter: -4.2; TDP2 confirm: 19.2

How did CCOC(=O)C1CCN(CC(=O)N2C(C)CCCC2C)CC1 (configuration not stated) do in these assays?
UBC9 SUMO inh: 29.0; TDP2 inh: 26.5*; NSD2 HMT inh: 2.3; CTSL1 counter: -1.1; TDP2 confirm: 1.2

Results for CCCCOCCCNC(=O)C[C@@H]1C(=O)N(Cc2ccc(OC)cc2)/C2=C/CCCCC[C@@]21C(=O)OCC ?
TDP2 inh: 3.0

Results for Oc1ccc(Nc2ccccc2F)c2cccnc12 ?
TDP2 inh: 35.7*; TDP2 confirm: -15.5

Bioassay records as filed in PubChem.
